Measurements as given in the EternaBench riboswitch data.

System: MS2 coat protein
Experiment: apparent Kd, MS2 coat protein; higher = weaker binding; RNA-MaP array; FMN 200 µM where present
Summary of the method: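 Stalled E. coli RNA polymerase produced the designs on Illumina sequencing-chip clusters. SNAP-549-labelled MS2 coat protein was added from 0.7 or 1.5 nM, doubling to 3 µM, without and then with constant ligand, in 100 mM Tris-HCl pH 7.5, 80 mM KCl, 4 mM MgCl2, BSA, DTT, yeast tRNA and Tween-20. The apparent Kd is the median of filtered per-cluster fits of green signal normalised to red-channel RNA signal and control-cluster median Fmax.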

[1] = designed as: OFF switch for flavin mononucleotide, no ligand
[2] = ligand present: flavin mononucleotide, designed as: OFF switch for flavin mononucleotide
[3] = designed as: ON switch for flavin mononucleotide, no ligand
[4] = ligand present: flavin mononucleotide, designed as: ON switch for flavin mononucleotide

CCAUCGAGUGUGAGGAUAUGCUGGUCCUUGGAUCAGCAGAAGGCACAUGAGGAUCACCCAUGUGGAUACGGUGG
apparent Kd [1]: 31 nM | apparent Kd [2]: 235 nM

CCUCCACAUGAGGAUCACCCAUGUCAGGAUAUCGUGUGCGCGUUUUCGGUCUUUCGUGCGAGAAGGGACGUCUG
apparent Kd [1]: 36.9 nM | apparent Kd [2]: 35 nM

UCAUACGGUGAGGAUAUCUCCGUUAAAGUAUGUAGAGAAGGCGCUACAUGAGGAUCACCCAUGUUUGUGGGCAG
apparent Kd [1]: 392 nM | apparent Kd [2]: 278 nM

CGCGAACAUGAGGAUCACCCAUGUGGGUGGAACGUAGGAUAUACGCAGGUCUUUAAAACGGUAGAAGGACGUUCGC
apparent Kd [3]: 452 nM | apparent Kd [4]: 159 nM

CGGAUGUGAGGAUAUACAUGAGGAUCACCCAUGUGUGCCAGCUAGCUGACUGGCACUUGUAGAAGGCACGUCUG
apparent Kd [1]: 10.8 nM | apparent Kd [2]: 22 nM

AUUACAAUUGUAUACAUGAGGAUCACCCAUGUUAUAAGUCAUGAGGAUAUGGUAUUGUAGUUAUUCCAGAAGGCAUAUAGCUAA
apparent Kd [3]: 14.3 nM | apparent Kd [4]: 9.2 nM

AAGUAGGUAGGAUAUACAUGGAUAUACAUUCAUGUGGACCUACAUGAGGAUCACCCAUGUAGAAGGACCUACUA
apparent Kd [1]: 36.9 nM | apparent Kd [2]: 79.1 nM

GAUCGACCUGAGAAGGCACAUGAGGAUCACCCAUGUUGAACCAUACAUGCCACAAAGUGGCAGUGUGAGGAUAUCAGGUCGAUC
apparent Kd [1]: 5.81 nM | apparent Kd [2]: 8.34 nM

UUUAUAAAGAUAGGAUAUUGUAUUAUAAUUAAAUAAGAAGGAUCACACAUGAGGAUCACCCAUGUAUGAGGAUCACCCAUGUAU
apparent Kd [1]: 15.8 nM | apparent Kd [2]: 14.5 nM

CCGCGCAUAGGAUAUUAAUCUCACGACAUGAGGAUCACCCAUGUAACUCUGUGUGCGAUCUAAGAAGGGUGGGCUU
apparent Kd [1]: 28.8 nM | apparent Kd [2]: 24 nM

UGGUGACGUGUAGGAUAUGGAGGUGGGUUUUGGCCAGAAGGACAUGAGGAUCACCCAUGUGGUAGAGGGUUGGCGGCGGCCCGU
apparent Kd [1]: 16.9 nM | apparent Kd [2]: 15.1 nM

GAUAUAGUUGAGAAGGGAAGGGCACAGUCCUCUCUAAAACUACAUGAGGAUCACCCAUGUGGCUUUCAGGAUAUCAGCGCUAAA
apparent Kd [1]: 22.5 nM | apparent Kd [2]: 109 nM

UGUGCGUAUGUGAGGAUAUGCUGGUCCUUGGAUCGGCAGAAGGCACAUGAGGAUCACCCAUGUGGUGUCGUUCG
apparent Kd [1]: 239 nM | apparent Kd [2]: 24 nM

CUUAUGUGAGGAUAUCAGUAGUAAUACAAUAGUAUUACUACUGAGAAGGCACAUGAGGAUCACCCAUGUUCCUU
apparent Kd [1]: 28.1 nM | apparent Kd [2]: 131 nM

GUGCAAUGAGGAUAUACGUUGGUGGGCAUCUGUGUGCUCCUACAUGAGGAUCACCCAUGUAGAAGGCAUGUCAC
apparent Kd [1]: 12.5 nM | apparent Kd [2]: 15.8 nM

UUUCAGCAAGGAUAUACGGGCUGUGCUUUUCAUUUCUUACAACAUGAGGAUCACCCAUGUAGAAGGUGCUUCUU
apparent Kd [1]: 297 nM | apparent Kd [2]: 736 nM

GGUCCACAUGAGGAUCACCCAUGUCAGGAUAUACACGGCACUAUAAUAAGUGCCACCCGUAGAAGGGACGCUGG
apparent Kd [1]: 17.2 nM | apparent Kd [2]: 38.5 nM

GGGAGUCUACAUGAGGAUCACCCAUGUGGUCCAGCAGGAACACAGGAUAUCCAAUGAGAUUCUCGGGAGAAGGGUGAAUGCUUA
apparent Kd [3]: 107 nM | apparent Kd [4]: 174 nM

UGAGCUUGAGGAUAUACAUGAGGAUCACCCAUGUUGAGCUUGAGGAUCUUCGAGUUCGGUAGAAGGCGAGUUCG
apparent Kd [1]: 16 nM | apparent Kd [2]: 33 nM

UGGUUGUGAGGAUAUACGUUUUUUAACUUUUGUUUUAUAUUGUAGAAGGCACAUGAGGAUCACCCAUGUUACGU
apparent Kd [1]: 22.9 nM | apparent Kd [2]: 30.8 nM

CUGUUACGUGUAGGAUAUGCAUAUUCCCAUUAUGCAGAAGGACAUGAGGAUCACCCAUGUAUGUUAUUAUCAUGUGUUACAUGC
apparent Kd [1]: 34.6 nM | apparent Kd [2]: 153 nM

AGAAAGAAGCAAGGAUAUUGUAAAAUUAAUGUACAAGAAGGUGCUGUUUAUGUCUCUUAACAUGAGGAUCACCCAUGUAUUGGU
apparent Kd [3]: 68.6 nM | apparent Kd [4]: 45.9 nM

AACCUCGGAGGAUAUACCUACCGAUUCACAAGUGUCACAUCACAUGAGGAUCACCCAUGUAGAAGGUCGAGGCG
apparent Kd [1]: 30 nM | apparent Kd [2]: 97.1 nM

GGUGCUAUGUAGAAGGCAGAUCUGAUUCAGAUCUGAGGAUAUACAUGAGGAUCACCCAUGUUAUGCACCAGCACGAGAGUGCAC
apparent Kd [1]: 7.57 nM | apparent Kd [2]: 13.3 nM

CCAGAUAUGUGAGGAUAUAGAGUGGAAUACACUCUAGAAGGUAUGUGAAAACAUGAGGAUCACCCAUGUCAUUGAUUAUCUGGA
apparent Kd [3]: 26 nM | apparent Kd [4]: 27.5 nM

UGGUACUAGGGAGGAUAUGGGAAGAUACAUGAGGAUCACCCAUGUUUAAGAACGCCGAGAGGCAACUAGAAGGCCCUAGUACCU
apparent Kd [3]: 340 nM | apparent Kd [4]: 14.8 nM

CCCGAGUUAGGAUAUCGGACCGGUCCGCGCGGACUGGCAAUUGAGAAGGAACAUGAGGAUCACCCAUGUGAGUA
apparent Kd [1]: 25.5 nM | apparent Kd [2]: 52.3 nM

UGUUGGAGCAGAGGAUAUUACAUGAGGAUCACCCAUGUAUGAACCAAUAGCUGGAAACAGCAAUGUAAGAAGGCUGCUCCGACA
apparent Kd [1]: 12.1 nM | apparent Kd [2]: 161 nM

GUACUCAUGUAAGGAUAUGCAGCCGAAACGGCUGCAGAAGGUACUAUAAUACAUGAGGAUCACCCAUGUCAAAAUAAAAUAGUU
apparent Kd [3]: 116 nM | apparent Kd [4]: 35.4 nM

GCACUGGAUGUAGGAUAUCAGGACGAUAAGUCCUGAGAAGGACAUGAGGAUCACCCAUGUGAUUACACCAGUGCAAAUAAUAUA
apparent Kd [1]: 5.78 nM | apparent Kd [2]: 7.06 nM

GCAGAUCAAGUGAGGAUAUCGUCUACCUCGGUAGACGAGAAGGCACAUGAGGAUCACCCAUGUGAUUGAUCUGC
apparent Kd [1]: 17.6 nM | apparent Kd [2]: 23.6 nM

CGGCAAGUCACAGGAUAUGGUGAUGUACAUGAGGAUCACCCAUGUCCGUCUUCUCUCACAAGAUGCCAGAAGGGUGACUUCCAG
apparent Kd [3]: 946 nM | apparent Kd [4]: 140 nM

UAUAUUUAUGUAGGAUAUGGUAUACAAAGUAUACCAGAAGGACAUGAGGAUCACCCAUGUAUGAAAUUCCAUAAUUGCCGUGUA
apparent Kd [1]: 16.1 nM | apparent Kd [2]: 16.4 nM

GAAUAAUUGAUCCAAUUUAUCUACAUGAGGAUCACCCAUGUGCAGGAUAUCGUAAAAUUUAAUAACGAGAAGGGCAAGAACGGU
apparent Kd [1]: 135 nM | apparent Kd [2]: 385 nM

CGCUACUACCAGAAGGACAUGAGGAUCACCCAUGUAGGAUAUGGGUUACAAGUACCAGUGUAAAGAAACUACGCUACAGUAGCG
apparent Kd [3]: 57.8 nM | apparent Kd [4]: 8.73 nM

GCCAGUUAUGUAGGAUAUGCGAGGCGAGCCUGAGCAGAAGGACAUGAGGAUCACCCAUGUAUUGCGGUUUAAGUUCUGAUCGCU
apparent Kd [1]: 22.2 nM | apparent Kd [2]: 47.2 nM

AAAAAACAUGAGGAUCACCCAUGUGAGGAUAUGACUUAAAUAAAGAAAGAAGAAAUAGUCAGAAGGCACAAAUA
apparent Kd [1]: 54.5 nM | apparent Kd [2]: 70.4 nM

UUCAGCUUGACAGGAUAUACAUGACUGCGAAAGCAGUCUAUCUUAAUAACAUGAGGAUCACCCAUGUAGAAGGGUCGAGCUGAA
apparent Kd [1]: 16.2 nM | apparent Kd [2]: 26.5 nM

ACAUGUUAUACAGGAUAUGUUAUACAAUAAUCAAUCAGUUAUUAUGAUUUUACAGAAGGGUAUACAUGAGGAUCACCCAUGUUA
apparent Kd [1]: 31.5 nM | apparent Kd [2]: 33.8 nM

ACUAGAUGCGUGCAAUAACACAUGAGGAUCACCCAUGUGACACAGGAUAUAACCAGAUCAGAAAGUUAGAAGGGUGAGCACGCA
apparent Kd [3]: 29.6 nM | apparent Kd [4]: 18.9 nM

UGUCCAUAGCAGAAGGACAUGAGGAUCACCCAUGUAAUCAUACAAAUAUAUGUAGGAUAUGCUAUGGACUAAGAGCGAAAGCUC
apparent Kd [1]: 6.14 nM | apparent Kd [2]: 6.74 nM

CCAUUCAGAGGAUAUGCGCAUAGAUAAGACUUUUUUUCUUAACAUGAGGAUCACCCAUGUAGAAGGCUGUAACC
apparent Kd [1]: 19.7 nM | apparent Kd [2]: 18.6 nM

GGUGAAGCAGGAUAUGUGCCGAUAUACAUGAGGAUCACCCAUGUCAUGUAGGAACCGCGUAUAGAAGGGCUUCACC
apparent Kd [1]: 39.2 nM | apparent Kd [2]: 67.1 nM

GCUAUUGGCUAAGGAUAUGGAUACAUGAGGAUCACCCAUGUAAGAAUUGUGAUCAUAUAAAUGAUCCAGAAGGUAGCUGUUAGC
apparent Kd [1]: 280 nM | apparent Kd [2]: 502 nM

GACUUGGCUACAUGAGGAUCACCCAUGUUUGACUGGAUCGAUCAGGAUAUAGUAAUUUGCAACAAUUAGAAGGGAUAUUUACGG
apparent Kd [3]: 65.9 nM | apparent Kd [4]: 56.9 nM

UGCGGAAGAGGAUAUACGUAGAACUAGGUUCAUGUAAAACUACAUGAGGAUCACCCAUGUAGAAGGCUUUCGCU
apparent Kd [1]: 15.9 nM | apparent Kd [2]: 20.4 nM

GUCAGCUCGUGAGGAUAUACAUGUGCUGGAUACAGCACUAUUAAGAUCACAUGAGGAUCACCCAUGUAGAAGGCACGAGCUGAU
apparent Kd [1]: 49.5 nM | apparent Kd [2]: 643 nM

GAGCGAAAGCUCAAUGUCGAUAGCAGAAGGACAUGUAAAUACAUGAAAACAUGAGGAUCACCCAUGUAGGAUAUGCUAUCGACU
apparent Kd [1]: 5.46 nM | apparent Kd [2]: 12.7 nM
